Where a SMILES comes first, the peptide text is derived from it. [ ]: non-standard residue; d: D form. The star is where a group is joined. Tyr(Nα,Nα-allyl2) = C=CCN(CC=C)[C@@H](Cc1ccc(O)cc1)C(=O)*; Aib = CC(C)(N)C(=O)O
The molecules below were run against T1, Delta-type opioid receptor (Homo sapiens, UniProt P41143) (assay: Inverse agonist potency at cloned human delta-opioid receptor).
Assay type: functional

T1 sequence (P41143 whole entry): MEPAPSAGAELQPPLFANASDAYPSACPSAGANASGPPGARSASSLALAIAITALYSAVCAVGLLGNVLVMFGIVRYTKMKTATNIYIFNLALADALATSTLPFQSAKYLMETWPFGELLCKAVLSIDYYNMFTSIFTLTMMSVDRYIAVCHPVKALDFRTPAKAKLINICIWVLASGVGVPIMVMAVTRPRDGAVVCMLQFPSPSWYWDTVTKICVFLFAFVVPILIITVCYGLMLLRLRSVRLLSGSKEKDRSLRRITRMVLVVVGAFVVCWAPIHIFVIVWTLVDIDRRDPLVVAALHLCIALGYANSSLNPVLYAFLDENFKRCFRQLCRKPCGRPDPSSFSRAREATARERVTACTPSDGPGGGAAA

Structure (SMILES)	IC50
CC1CN(CCCc2ccccc2)C2C[C@@H](NC(=O)C3(c4ccccc4)CCCC3)CC1(c1cccc(O)c1)C2 (single isomer, unassigned; (+))	1.8 nM
CC1CN(CCCc2ccccc2)C2CC(NC(=O)C3(c4ccccc4)CCCC3)CC1(c1cccc(O)c1)C2 (racemic)	2.4 nM

The molecules below were run against T1, Delta-type opioid receptor (assay: Inverse agonist potency at cloned human opioid receptor delta 1).
Assay type: functional

Structure (SMILES)	IC50
Cc1ccccc1/C=C/CN1CC[C@@](C)(c2cccc(O)c2)[C@@H](C)C1	2.8 nM
CC1CN(CCCc2ccccc2)C2C[C@H](NC(=O)C3(c4ccccc4)CCCC3)CC1(c1cccc(O)c1)C2 (stereo partly drawn)	15.2 nM

Each molecule was assayed against T1, Delta-type opioid receptor (assay: Ability to inhibit agonist-stimulated (DPDPE) [35S]GTP-gamma-S, binding, using cloned human opioid receptor delta 1 expressed in CHO cells).
Assay type: functional, cell-based
Summary of the method: (§1)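 Agonist dose-response curves in [35S]GTPγS binding were run with and without one fixed concentration of test compound, with 10 μM GDP final. Ke = [L]/((A'/A)−1), where A' and A are agonist EC50 with and without antagonist. Mean ± SE from at least three independent experiments.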

Structure (SMILES)	Ke
C=CCN(CC=C)[C@@H](Cc1ccc(O)cc1)C(=O)NC(C)(C)C(=O)NC(C)(C)C(=O)N[C@@H](Cc1ccccc1)C(=O)N[C@@H](CC(C)C)C(=O)O ({Tyr(Nα,Nα-allyl2)}-[Aib][Aib]FL-OH)	7.85 nM
CC1CN(CCCc2ccccc2)C2C[C@H](NC(=O)C3(c4ccccc4)CCCC3)CC1(c1cccc(O)c1)C2 (stereo partly drawn)	4.24 nM
Oc1ccc2c3c1O[C@H]1c4[nH]c5ccccc5c4C[C@@]4(O)[C@@H](C2)N(CC2CC2)CC[C@]314	0.21 nM
CC1CN(CCCc2ccccc2)C2C[C@@H](NC(=O)C3(c4ccccc4)CCCC3)CC1(c1cccc(O)c1)C2 (single isomer, unassigned; (+))	0.15 nM
CC1CN(CCCc2ccccc2)C2CC(NC(=O)C3(c4ccccc4)CCCC3)CC1(c1cccc(O)c1)C2 (racemic)	0.55 nM

The molecules below were run against T1, Delta-type opioid receptor (assay: Binding affinity towards opioid receptor delta 1 expressed in CHO cells was determined by using [3H]DPDPE as radioligand).
Assay type: cell-based

Structure (SMILES)	Ki
C=CCN(CC=C)[C@@H](Cc1ccc(O)cc1)C(=O)NC(C)(C)C(=O)NC(C)(C)C(=O)N[C@@H](Cc1ccccc1)C(=O)N[C@@H](CC(C)C)C(=O)O ({Tyr(Nα,Nα-allyl2)}-[Aib][Aib]FL-OH)	19.1 nM

These molecules were tested against Kappa-type opioid receptor (Homo sapiens) (UniProt P41145) (assay: Ability to inhibit agonist-stimulated (U69,593) [35S]GTP-gamma-S, binding, using cloned human Opioid receptor kappa 1 expressed in CHO cells).
Assay type: functional, cell-based
Summary of the method: as §1

Sequence of Kappa-type opioid receptor (Homo sapiens) (P41145 whole entry): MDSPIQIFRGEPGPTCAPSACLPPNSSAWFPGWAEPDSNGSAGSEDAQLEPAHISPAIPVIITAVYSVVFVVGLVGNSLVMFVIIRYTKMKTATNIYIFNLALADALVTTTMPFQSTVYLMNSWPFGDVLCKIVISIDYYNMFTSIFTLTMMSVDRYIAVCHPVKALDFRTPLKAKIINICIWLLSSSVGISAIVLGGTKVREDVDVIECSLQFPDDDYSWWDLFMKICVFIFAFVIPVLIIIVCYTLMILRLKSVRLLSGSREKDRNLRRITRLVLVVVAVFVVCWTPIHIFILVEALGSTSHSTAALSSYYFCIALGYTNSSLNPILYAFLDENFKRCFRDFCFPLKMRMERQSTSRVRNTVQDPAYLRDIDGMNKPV

Structure (SMILES)	Ke
C=CCN(CC=C)[C@@H](Cc1ccc(O)cc1)C(=O)NC(C)(C)C(=O)NC(C)(C)C(=O)N[C@@H](Cc1ccccc1)C(=O)N[C@@H](CC(C)C)C(=O)O ({Tyr(Nα,Nα-allyl2)}-[Aib][Aib]FL-OH)	339 nM
CC1CN(CCCc2ccccc2)C2C[C@H](NC(=O)C3(c4ccccc4)CCCC3)CC1(c1cccc(O)c1)C2 (stereo partly drawn)	5.51 nM
Oc1ccc2c3c1O[C@H]1c4[nH]c5ccccc5c4C[C@@]4(O)[C@@H](C2)N(CC2CC2)CC[C@]314	16.1 nM
CC1CN(CCCc2ccccc2)C2C[C@@H](NC(=O)C3(c4ccccc4)CCCC3)CC1(c1cccc(O)c1)C2 (single isomer, unassigned; (+))	17.9 nM
CC1CN(CCCc2ccccc2)C2CC(NC(=O)C3(c4ccccc4)CCCC3)CC1(c1cccc(O)c1)C2 (racemic)	3.52 nM

These molecules were tested against T1, Delta-type opioid receptor (assay: [3H]-Cl-DPDPE competition binding assay using human cloned opioid receptor delta 1).

Structure (SMILES)	Ki
CC1CN(CCCc2ccccc2)C2C[C@H](NC(=O)C3(c4ccccc4)CCCC3)CC1(c1cccc(O)c1)C2 (stereo partly drawn)	9.3 nM
CC1CN(CCCc2ccccc2)C2C[C@@H](NC(=O)C3(c4ccccc4)CCCC3)CC1(c1cccc(O)c1)C2 (single isomer, unassigned; (+))	0.96 nM
CC1CN(CCCc2ccccc2)C2CC(NC(=O)C3(c4ccccc4)CCCC3)CC1(c1cccc(O)c1)C2 (racemic)	2.1 nM

Each molecule was assayed against Mu-type opioid receptor (Homo sapiens) (UniProt P35372) (assay: Ability to inhibit agonist-stimulated (DAMGO) [35S]GTP-gamma-S, binding, using cloned human Opioid receptor mu 1expressed in CHO cells).
Assay type: functional, cell-based
Summary of the method: as §1

Sequence of Mu-type opioid receptor (Homo sapiens) (P35372 whole entry): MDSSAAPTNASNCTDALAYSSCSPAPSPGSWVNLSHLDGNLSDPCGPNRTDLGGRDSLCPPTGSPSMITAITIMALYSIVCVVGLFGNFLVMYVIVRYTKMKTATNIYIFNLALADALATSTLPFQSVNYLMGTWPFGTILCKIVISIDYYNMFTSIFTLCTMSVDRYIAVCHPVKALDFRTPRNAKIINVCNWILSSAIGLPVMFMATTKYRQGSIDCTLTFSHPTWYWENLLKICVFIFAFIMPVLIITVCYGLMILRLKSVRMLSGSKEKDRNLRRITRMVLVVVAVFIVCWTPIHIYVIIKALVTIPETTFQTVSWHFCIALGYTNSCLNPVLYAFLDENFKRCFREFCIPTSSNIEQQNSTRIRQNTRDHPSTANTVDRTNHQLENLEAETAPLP

Structure (SMILES)	Ke
C=CCN(CC=C)[C@@H](Cc1ccc(O)cc1)C(=O)NC(C)(C)C(=O)NC(C)(C)C(=O)N[C@@H](Cc1ccccc1)C(=O)N[C@@H](CC(C)C)C(=O)O ({Tyr(Nα,Nα-allyl2)}-[Aib][Aib]FL-OH)	42 nM
CC1CN(CCCc2ccccc2)C2C[C@H](NC(=O)C3(c4ccccc4)CCCC3)CC1(c1cccc(O)c1)C2 (stereo partly drawn)	40.3 nM
Oc1ccc2c3c1O[C@H]1c4[nH]c5ccccc5c4C[C@@]4(O)[C@@H](C2)N(CC2CC2)CC[C@]314	33 nM
CC1CN(CCCc2ccccc2)C2C[C@@H](NC(=O)C3(c4ccccc4)CCCC3)CC1(c1cccc(O)c1)C2 (single isomer, unassigned; (+))	8.7 nM
CC1CN(CCCc2ccccc2)C2CC(NC(=O)C3(c4ccccc4)CCCC3)CC1(c1cccc(O)c1)C2 (racemic)	12.2 nM

Each molecule was assayed against T1, Delta-type opioid receptor (assay: Efficacy at cloned human opioid receptor delta 1, expressed as percent of basal binding).

Structure (SMILES)	Basal binding
Cc1ccccc1/C=C/CN1CC[C@@](C)(c2cccc(O)c2)[C@@H](C)C1	76%
CC1CN(CCCc2ccccc2)C2C[C@H](NC(=O)C3(c4ccccc4)CCCC3)CC1(c1cccc(O)c1)C2 (stereo partly drawn)	78%

These molecules were tested against Opioid receptors; delta & kappa (Homo sapiens) (UniProt P41145+P41143) (assay: Selectivity ratio of agonist stimulated [35S]GTP-gamma-S, binding in cloned human kappa-opioid receptor versus delta-opioid receptor).
Assay type: functional

Sequence of Opioid receptors; delta & kappa (Homo sapiens) (P41143 whole entry, looked up): as the sequence (P41143 whole entry) above
Sequence of Opioid receptors; delta & kappa (Homo sapiens) (P41145 whole entry, looked up): as the sequence (P41145 whole entry) above

Structure (SMILES)	Selectivity ratio
C=CCN(CC=C)[C@@H](Cc1ccc(O)cc1)C(=O)NC(C)(C)C(=O)NC(C)(C)C(=O)N[C@@H](Cc1ccccc1)C(=O)N[C@@H](CC(C)C)C(=O)O ({Tyr(Nα,Nα-allyl2)}-[Aib][Aib]FL-OH)	43
CC1CN(CCCc2ccccc2)C2C[C@H](NC(=O)C3(c4ccccc4)CCCC3)CC1(c1cccc(O)c1)C2 (stereo partly drawn)	1.3
CC1CN(CCCc2ccccc2)C2C[C@@H](NC(=O)C3(c4ccccc4)CCCC3)CC1(c1cccc(O)c1)C2 (single isomer, unassigned; (+))	119
CC1CN(CCCc2ccccc2)C2CC(NC(=O)C3(c4ccccc4)CCCC3)CC1(c1cccc(O)c1)C2 (racemic)	6.4

The molecules below were run against Opioid receptors; mu & delta (Homo sapiens) (UniProt P41143+P35372) (assay: Selectivity ratio of agonist stimulated [35S]GTP-gamma-S, binding in cloned human mu-opioid receptor versus delta-opioid receptor).
Assay type: functional

Sequence of Opioid receptors; mu & delta (Homo sapiens) (P35372 whole entry, looked up): as the sequence (P35372 whole entry) above
Sequence of Opioid receptors; mu & delta (Homo sapiens) (P41143 whole entry, looked up): as the sequence (P41143 whole entry) above

Structure (SMILES)	Selectivity ratio
C=CCN(CC=C)[C@@H](Cc1ccc(O)cc1)C(=O)NC(C)(C)C(=O)NC(C)(C)C(=O)N[C@@H](Cc1ccccc1)C(=O)N[C@@H](CC(C)C)C(=O)O ({Tyr(Nα,Nα-allyl2)}-[Aib][Aib]FL-OH)	5.4
CC1CN(CCCc2ccccc2)C2C[C@H](NC(=O)C3(c4ccccc4)CCCC3)CC1(c1cccc(O)c1)C2 (stereo partly drawn)	9.5
CC1CN(CCCc2ccccc2)C2C[C@@H](NC(=O)C3(c4ccccc4)CCCC3)CC1(c1cccc(O)c1)C2 (single isomer, unassigned; (+))	58
CC1CN(CCCc2ccccc2)C2CC(NC(=O)C3(c4ccccc4)CCCC3)CC1(c1cccc(O)c1)C2 (racemic)	22

— ChEMBL document CHEMBL1148374 (J Med Chem, 2004)
